Shown are actives, neighbours in structure and some others; about 3.5% of the full set was active somewhere.
MrgX1 allo act: allosterically activates human MrgX1 receptor signaling; MrgX1-HEK293, Fluo-4 calcium flux, FDSS; active compounds read high; AID 588675; B-score at 10 µM; 0.63% of 310,000 active; Q96LB2;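 active means plate-corrected calcium response at least 3 library SD above typical, normal starting fluorescence, not activating the receptor alone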;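 further: compound read alongside a low EC10 to EC30 dose of BAM8-22 agonist; peak minus trough fluorescence over baseline measured at the second addition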
Target sequence (Q96LB2 whole entry, looked up): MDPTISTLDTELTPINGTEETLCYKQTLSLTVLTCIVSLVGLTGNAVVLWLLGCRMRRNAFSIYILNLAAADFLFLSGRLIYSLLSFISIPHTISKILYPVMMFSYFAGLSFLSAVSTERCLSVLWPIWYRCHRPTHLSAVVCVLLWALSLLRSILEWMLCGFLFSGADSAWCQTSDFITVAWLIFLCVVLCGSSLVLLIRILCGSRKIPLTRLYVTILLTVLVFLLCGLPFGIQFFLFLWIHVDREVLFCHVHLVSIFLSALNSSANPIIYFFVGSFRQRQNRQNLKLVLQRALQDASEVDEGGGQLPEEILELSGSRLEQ
MrgX1 agonist: agonists of human MrgX1 receptor; Q96LB2; MrgX1-HEK293 cells, Fluo-4 calcium fluorescence, agonist mode; active compounds read high; B-score at 10 µM; 0.44% of 310,000 active; AID 588627;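 active means calcium response B-score plate-corrected fluorescence ratio at least 3 library SD, with starting fluorescence B-score inside 5 SD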
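Assay system: stable human MrgX1 HEK293 cell line. Quantity: 15,000 cells per well. Schedule: cells plated overnight, dye loaded 0.5 h 37 °C, 0.5 h room temperature. Detection: Fluo-4 NW calcium-flux fluorescence, kinetic read. Read-out basis: peak-minus-minimum fluorescence over baseline, converted to B scores. Control set: positive and negative control wells on each plate.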
MrgX1 antagonist: human MrgX1 receptor antagonism, primary screen; MRGX1-HEK293 calcium flux, Fluo-4, BAM8-22 antagonism; active compounds read low; B-score at 10 µM; 1.3% of 310,000 active;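 active means calcium-response B-score plate-corrected more than 3 library SD below zero, starting fluorescence within 5 deviations, no agonist response on first addition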;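 further: peak minus trough fluorescence over baseline after final BAM8-22 challenge near maximal dose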
RGS4 act: RGS4 potentiation or activation. HEK293 M3R/inducible RGS4, carbachol calcium flux Fluo4; active compounds read low. B-score at 10 µM. 0.92% of 310,000 active. AID 463111;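 active means B-score of the integrated calcium signal more than 4 SD below the library mean, with starting fluorescence not abnormally high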;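 further: negative B-score means reduced calcium response which marks RGS4 activation or potentiation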
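Also added: carbachol at ECmax as muscarinic agonist stimulus; Assay system: HEK293 cells with stable M3R and inducible RGS4; Timing: overnight RGS4 induction, 30 min dye load 37 °C, 20 min compound RT; Measured by: Fluo4-AM (2 µM) calcium-flux fluorescence, kinetic read.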
RGS4 block: inhibitors of human RGS4; HEK293 M3R/RGS4 inducible, Fluo-4 calcium flux; active compounds read high; triggered by carbachol at its EC20; B-score at 10 µM; 0.45% of 310,000 active; AID 463165;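 active means B-score, a plate-corrected calcium signal, over three deviations above library mean, with baseline fluorescence within five deviations of library mean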;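 further: RGS4 expression induced by doxycycline in cells with stable M3 receptor; B-score is computed from the integrated fluorescence ratio over baseline after carbachol; higher B-score means a larger calcium signal and so more RGS4 inhibition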
Target sequence (P49798 whole entry, looked up): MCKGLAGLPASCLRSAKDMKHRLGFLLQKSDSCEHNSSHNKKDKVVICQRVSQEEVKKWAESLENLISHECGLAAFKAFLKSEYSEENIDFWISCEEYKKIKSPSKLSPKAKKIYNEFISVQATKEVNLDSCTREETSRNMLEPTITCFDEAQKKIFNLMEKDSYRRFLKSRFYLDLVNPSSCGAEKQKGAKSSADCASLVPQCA
Of the large screens only hits and unclear results are named; the others gave an inactive call.

C=CCOc1ccc2c(OC)c3ccoc3nc2c1OC	none
Cc1ccc(/C=C2\SC(=S)N(CCCC(=O)Nc3ccccc3C(=O)O)C2=O)cc1	MrgX1 antagonist -5.4
COc1ccc(OC)c(NC(=O)NC2CCCCCCC2)c1	none
C/C(=C\C(=O)c1ccc(Cl)s1)N(C)C	MrgX1 allo act 9.18
Fc1cccc(Cc2noc(CN3CCCN(C4Cc5ccccc5C4)CC3)n2)c1	RGS4 act -7.5
Cc1cc(Cn2nc(C(=O)NCC3CC3)cc2-c2ccccc2)on1	none
O=C(O)CCCCCN1C(=O)/C(=C\c2ccncc2)SC1=S	MrgX1 agonist 34.3
COc1cc(/C=C2/SC(=S)N(C)C2=O)ccc1OC(=O)c1ccco1	MrgX1 antagonist -5
CCc1nc(Nc2ccccc2F)c2oc3ccccc3c2n1	MrgX1 allo act 8.41
CC(C)(C)C1CCc2c(C(=O)NNC(=O)/C=C/C(=O)O)csc2C1 (configuration not stated)	MrgX1 antagonist -6.39
N#C/C(=C\c1cccs1)Sc1nc2ccccc2s1	MrgX1 antagonist -5.31
COc1cc(/C=C/C(=O)NCCc2ccc(S(N)(=O)=O)cc2)ccc1OCC#N	MrgX1 allo act 11.7
S=C(Nc1ccccc1Cl)Nc1ccc(Cl)cc1Cl	none
Cc1nn(Cc2ccccc2Cl)c(C)c1NC(=O)/C=C/c1cnn(C)c1	MrgX1 antagonist -4.6
Cc1ccc(-c2nc3sc4c(c3c(=O)n2N)CCCC4)cc1	MrgX1 allo act 13.4
Clc1ccc(SCc2cc(Cl)nc(-c3ccccc3)n2)cc1	RGS4 act -7
CC1CCCN(CCCOc2ccc(Br)cc2Cl)C1 (configuration not stated)	none
Cc1cc(C)nc(SCC(=O)c2ccc([N+](=O)[O-])cc2)n1	MrgX1 antagonist -6.08
CCN(Cc1ccccc1)c1ccc(/C=N/N=C(N)N)cc1	MrgX1 antagonist -5.5
CCCCN(C(=O)c1cccc(S(=O)(=O)N2CCOCC2)c1)c1c(N)n(CCC)c(=O)[nH]c1=O	MrgX1 allo act 9.4
CCC(C)(C)NC(=O)C(c1ccco1)N(C(=O)Cn1nnc2ccccc21)c1ccc2c(c1)OCO2 (configuration not stated)	MrgX1 allo act 8.9
COc1ccc(C2=NN(c3nc(C(=O)O)cs3)C(O)(C(F)(F)F)C2)c(OC)c1 (configuration not stated)	MrgX1 antagonist -6.54
N#CCSc1ncnc2ccccc12	none
C=CCNC(=O)C1CC(=O)N(c2ccc(OCC(=O)Nc3ccc(C)cc3)cc2)C1 (configuration not stated)	none
CC(C)n1nc(C(=O)Nc2nc3ccccc3[nH]2)c2ccccc2c1=O	RGS4 act -9.5
CSc1ccccc1C(=O)Nc1nc2ccccc2[nH]1	none
O=C(c1ccc(-c2cccc(Cl)c2Cl)o1)N1CCOCC1	none
Cn1cccc1CC(=O)N/N=C/c1ccc([N+](=O)[O-])cc1	MrgX1 allo act 7.6
O=c1cc(-c2ccccc2Cl)oc2c(NS(=O)(=O)c3cc(Cl)cc(Cl)c3O)ccc(O)c12	MrgX1 agonist 40
O=C(c1cc(COc2ccc(F)cc2Cl)on1)N1CCCCC1c1cccnc1 (configuration not stated)	none
COc1ccc(/C=C/c2ccc3cccc(O)c3n2)c(OC)c1OC	none
COc1ccc(C(=O)CSC#N)cc1OC	MrgX1 agonist 34.6
CCOC1=C/C(=C/c2c(N)n3oc(C)cc3nc2=O)C=CC1=O	MrgX1 allo act 8.62
CCOC(=O)Cn1nnc(-c2cc(OC)c(OC)c(OC)c2)n1	none
CNC[C@H](CC1CCCCC1)NC[C@H](Cc1ccccc1)NCCC12CC3CC(CC(C3)C1)C2	MrgX1 allo act 7.73, MrgX1 antagonist -9.5, RGS4 act -8.91
O=C(COC(=O)COc1ccccc1[N+](=O)[O-])NC1CCCC1	none
S=C(NCCc1ccccn1)Nc1ccc(Cl)c(Cl)c1	none
C=CCOc1ccc(/C=C2\SC(=S)N(C(C(=O)O)c3ccccc3)C2=O)cc1 (configuration not stated)	RGS4 act -9.26 (no result: MrgX1 allo act, MrgX1 agonist, MrgX1 antagonist)
O=C(NC1CCCC1)c1ccc2c(c1)N(Cc1ccc(F)cc1)CCS2	none
CC1(C)N=C(SCC(=O)Nc2ccc(Cl)cc2)C(c2ccccc2)=N1	none
COc1cc(/C=C(\C#N)C(=O)NCCc2ccccc2)cc(OC)c1O	MrgX1 allo act 7.27
CC1c2cc3c(cc2CCN1C(=O)c1ccc(Br)cc1)OCCCO3 (configuration not stated)	none
Cc1ccnc(N/C=C(\C#N)c2nc(-c3cccc(Br)c3)cs2)c1	MrgX1 agonist 36
N#CCCN(Cc1cccnc1)C(=S)NC(=O)c1ccco1	none
O=C(O)c1ccc(Nc2ncnc3scc(-c4ccccc4)c23)cc1	MrgX1 agonist 29.5
N=c1oc2cc(O)ccc2cc1C(=O)Nc1ccc(Br)cc1	MrgX1 antagonist -7.01
CCCCNC(=S)N(C)/N=C/c1sc(N2CCCCC2)nc1-c1cccs1	MrgX1 antagonist -8.7
O=C(NCCCN1CCCCCC1)c1ccc2c(Cl)c3c(nc2c1)CCCC3	none
O=C(O)CCSc1ccccn1	none
CC1(C)Cc2c(C#N)c(N3CCOCC3)nc(-c3ccccc3)c2CO1	none
NC(=O)c1sc(=S)n2c1[nH]c(=O)c1sccc12	MrgX1 allo act 16.5
COCCN=c1scc(-c2cccs2)n1/N=C/c1ccc(O)c(O)c1O	MrgX1 allo act 15.5
Cc1cc2cccc(C)c2nc1SCC(=O)NNC(=O)c1ccco1	MrgX1 allo act 12
COc1ccccc1NC(=O)CSc1nc2nccnc2c(=O)n1Cc1cccs1	none
CN1C(=O)CC(N2CCC(C(N)=O)CC2)C1=O (configuration not stated)	none
O=C(O)c1ccc(N2C(=O)/C(=C/c3ccc(-c4ccc([N+](=O)[O-])cc4)o3)C=C2c2ccccc2)cc1	RGS4 act -7
COc1ccc(C)cc1NC(=O)c1sc2ncnc(N3CCN(c4ccccn4)CC3)c2c1C	none
Cc1ccc(S(=O)(=O)/N=C(\CSC(N)=O)Nc2ccccc2)cc1	none
CC(C)NC(=O)c1ccccc1NC(=O)/C=C/c1cccc([N+](=O)[O-])c1	MrgX1 antagonist -4.5
CCCCOc1ccc(/C(O)=C(\C#N)c2nc3ccccc3[nH]2)cc1	none
O=[N+]([O-])c1ccc(N2CCN(Cc3ccccc3)CC2)s1	MrgX1 antagonist -4.98
CCCS(=O)(=O)c1c(S(=O)(=O)CCC)c2c(N)cccn2c1C(=O)c1ccc(F)cc1	none
COc1ccc(C(=O)NCC(c2cccs2)N2CCc3ccccc32)cc1OC (configuration not stated)	none
